# According to ChEMBL document CHEMBL1255544, “Synthesis and evaluation of novel chloropyrrole molecules designed by molecular hybridization of common pharmacophores as potential antimicrobial agents” (2010):
# Calls of active or inactive are those of the source. No cut-off for these calls is given here.
# What was measured:
# Staphylococcus aureus [1] = assay: Antimicrobial activity against Staphylococcus aureus ATCC 25923 after 24 hrs by broth dilution method; type: functional; details: ATCC 25923, 24 h
# How it was run: (§1)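 MIC by broth dilution: the lowest concentration (highest dilution) that arrested bacterial or fungal growth. Strains were E. coli ATCC-25922, S. aureus ATCC-25923, P. aeruginosa ATCC-27853 and C. albicans.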
# Escherichia coli [2] = assay: Antimicrobial activity against Escherichia coli ATCC […] after 24 hrs by disk diffusion method; type: functional
# How it was run: (§2)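 Zone of inhibition by disc diffusion against E. coli ATCC-25922, S. aureus ATCC-25923, P. aeruginosa ATCC-27853 and recultured Klebsiella pneumoniae.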
# Pseudomonas aeruginosa [3] = assay: Antimicrobial activity against Pseudomonas aeruginosa ATCC 27853 after 24 hrs by broth dilution method; type: functional; details: ATCC 27853, 24 h; how it was run: as §1
# Staphylococcus aureus [4] = assay: Antimicrobial activity against Staphylococcus aureus ATCC 25923 after 24 hrs by disk diffusion method; type: functional; how it was run: as §2
# Candida albicans [5] = assay: Antimicrobial activity against Candida albicans after 48 hrs by broth dilution method; type: functional; how it was run: as §1
# Escherichia coli [6] = assay: Antimicrobial activity against Escherichia coli ATCC […] after 24 hrs by broth dilution method; type: functional; how it was run: as §1
# Klebsiella pneumoniae [7] = assay: Antimicrobial activity against Klebsiella pneumoniae at 100 ug/ml after 24 hrs by broth dilution method; type: functional, organism-based
# Pseudomonas aeruginosa [8] = assay: Antimicrobial activity against Pseudomonas aeruginosa ATCC 27853 after 24 hrs by disk diffusion method; type: functional; how it was run: as §2
# Candida albicans [9] = assay: Antimicrobial activity against Candida albicans after 48 hrs by agar dilution method; type: functional
# How it was run: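 Candida albicans tested by agar dilution, with compounds in DMSO.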
# Klebsiella pneumoniae [10] = assay: Antimicrobial activity against Klebsiella pneumoniae after 24 hrs by disk diffusion method; type: functional; how it was run: as §2
Structure (SMILES),MIC (Staphylococcus aureus [1]),diameter of the inhibition zone (DIZ) (Escherichia coli [2]),MIC (Pseudomonas aeruginosa [3]),diameter of the inhibition zone (DIZ) (Staphylococcus aureus [4]),MIC (Candida albicans [5]),MIC (Escherichia coli [6]),Activity (Klebsiella pneumoniae [7]),diameter of the inhibition zone (DIZ) (Pseudomonas aeruginosa [8]),diameter of the inhibition zone (DIZ) (Candida albicans [9]),diameter of the inhibition zone (DIZ) (Klebsiella pneumoniae [10])
COc1ccc(/C=C/C(=O)c2cc(Cl)c[nH]2)cc1OC,12.5 mg/L,16 mm,100 mg/L,13 mm,50 mg/L,12.5 mg/L,inactive,14 mm,12 mm,
O=C(/C=C/c1ccccc1O)c1cc(Cl)c[nH]1,12.5 mg/L,10 mm,25 mg/L,16 mm,50 mg/L,25 mg/L,inactive,18 mm,15 mm,
O=C(N/N=C/c1ccccc1)c1cc(Cl)c(Cl)[nH]1,3.12 mg/L,11 mm,50 mg/L,16 mm,12.5 mg/L,12.5 mg/L,,18 mm,23 mm,17 mm
CN(C)c1ccc(/C=N/NC(=O)c2cc(Cl)c(Cl)[nH]2)cc1,12.5 mg/L,22 mm,25 mg/L,15 mm,12.5 mg/L,6.25 mg/L,,15 mm,22 mm,12 mm
CN(C)c1ccc(/C=N/NC(=O)c2cc(Cl)c[nH]2)cc1,12.5 mg/L,17 mm,100 mg/L,10 mm,25 mg/L,12.5 mg/L,inactive,14 mm,18 mm,
COc1ccc(/C=N/NC(=O)c2cc(Cl)c(Cl)[nH]2)cc1OC,1.56 mg/L,20 mm,12.5 mg/L,25 mm,12.5 mg/L,3.12 mg/L,,18 mm,24 mm,17 mm
COc1ccc(OC)c(/C=C/C(=O)c2cc(Cl)c(Cl)[nH]2)c1,6.25 mg/L,20 mm,100 mg/L,22 mm,50 mg/L,6.25 mg/L,,15 mm,15 mm,16 mm
O=C(/C=C/c1ccc(Cl)cc1)c1cc(Cl)c(Cl)[nH]1,3.12 mg/L,16 mm,25 mg/L,25 mm,50 mg/L,6.25 mg/L,,16 mm,14 mm,17 mm
O=C(N/N=C/c1ccco1)c1cc(Cl)c(Cl)[nH]1,1.56 mg/L,24 mm,25 mg/L,26 mm,12.5 mg/L,3.12 mg/L,,24 mm,23 mm,20 mm
O=C(N/N=C/c1c(O)cccc1O)c1cc(Cl)c[nH]1,3.12 mg/L,21 mm,50 mg/L,24 mm,25 mg/L,6.25 mg/L,inactive,14 mm,18 mm,
O=C(N/N=C/c1ccccc1O)c1cc(Cl)c(Cl)[nH]1,1.56 mg/L,18 mm,50 mg/L,22 mm,12.5 mg/L,3.12 mg/L,,18 mm,16 mm,19 mm
